Data: ChEMBL document CHEMBL4043093, “2-Oxo-3, 4-dihydropyrimido[4, 5-d]pyrimidinyl derivatives as new irreversible pan fibroblast growth factor receptor (FGFR) inhibitors” (Eur J Med Chem, 2017)

Assays:
[1] = system: Tyrosine-protein kinase ABL1 (Homo sapiens), P00519 [T315I]; assay: Inhibition of human phosphorylated ABL1 T315I mutant (S229 to K512 residues) expressed in HEK293 cells assessed as residual activity at 1000 nM after 30 mins by Kinomescan method relative to control; type: cell-based
Procedure, shortened: (§1)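 Single-point screen at a fixed 1 µM, run within a 456-kinase DiscoveRx KINOMEscan panel. Each kinase's read-out is Percent Control, i.e. signal relative to a control without compound. Hits were scored by a Percent Control < 35 cut-off, and an S(35) selectivity score was calculated across the non-mutant kinases.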

[2] = target: RAC-beta serine/threonine-protein kinase (Homo sapiens) (UniProt P31751); assay: Inhibition of wild-type human partial length AKT2 expressed in Escherichia coli BL21 assessed as residual activity at 1000 nM after 30 mins by Kinomescan method relative to control
[3] = target: Aurora kinase C (Homo sapiens) (UniProt Q9UQB9); assay: Inhibition of wild-type human full length AURKC (M1 to S275 residues) expressed in Escherichia coli BL21 assessed as residual activity at 1000 nM after 30 mins by Kinomescan method relative to control; procedure, shortened: as §1
[4] = target: Bone morphogenetic protein receptor type-1B (Homo sapiens) (UniProt O00238); assay: Inhibition of wild-type human partial length BMPR1B (D178 to L502 residues) expressed in HEK293 cells assessed as residual activity at 1000 nM after 30 mins by Kinomescan method relative to control; type: cell-based
[5] = target: Mitotic checkpoint serine/threonine-protein kinase BUB1 (Homo sapiens) (UniProt O43683); assay: Inhibition of wild-type human partial length BUB1 (Q724 to K1085 residues) expressed in HEK293 cells assessed as residual activity at 1000 nM after 30 mins by Kinomescan method relative to control; type: cell-based
[6] = target: Cyclin-dependent kinase 4 (Homo sapiens) (UniProt P11802); assay: Inhibition of wild-type human full length CDK4 (M1 to E303 residues) expressed in HEK293 cells assessed as residual activity at 1000 nM after 30 mins by Kinomescan method relative to control; type: cell-based; procedure, shortened: as §1
[7] = target: Megakaryocyte-associated tyrosine-protein kinase (Homo sapiens) (UniProt P42679); assay: Inhibition of wild-type human full length CTK (M43 to P508 residues) expressed in HEK293 cells assessed as residual activity at 1000 nM after 30 mins by Kinomescan method relative to control; type: cell-based
Procedure, shortened: (§2)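 Single-concentration screen at 1 µM across a 456-kinase KINOMEscan panel. The read-out is Percent Control for each kinase.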

[8] = target: Vascular endothelial growth factor receptor 1 (Homo sapiens) (UniProt P17948); assay: Inhibition of wild-type human partial length FLT1 (R781 to F1239 residues) expressed in Escherichia coli BL21 assessed as residual activity at 1000 nM after 30 mins by Kinomescan method relative to control
[9] = target: G protein-coupled receptor kinase 4 (Homo sapiens) (UniProt P32298); assay: Inhibition of wild-type human full length GRK4 (M1 to C578 residues) expressed in Escherichia coli BL21 assessed as residual activity at 1000 nM after 30 mins by Kinomescan method relative to control; procedure, shortened: as §2
[10] = target: Glycogen synthase kinase-3 beta (Homo sapiens) (UniProt P49841); assay: Inhibition of wild-type human full length GSK3B (M1 to T433 residues) expressed in HEK293 cells assessed as residual activity at 1000 nM after 30 mins by Kinomescan method relative to control; type: cell-based; procedure, shortened: as §2
[11] = target: Tyrosine-protein kinase JAK2 (Homo sapiens) (UniProt O60674); assay: Inhibition of wild-type human partial length JAK2 JH1 catalytic domain (A829 to G1132 residues) expressed in HEK293 cells assessed as residual activity at 1000 nM after 30 mins by Kinomescan method relative to control; type: cell-based
[12] = target: Tyrosine-protein kinase Lck (Homo sapiens) (UniProt P06239); assay: Inhibition of wild-type human partial length LCK (R207 to P509 residues) expressed in Escherichia coli BL21 assessed as residual activity at 1000 nM after 30 mins by Kinomescan method relative to control
[13] = target: Serine/threonine-protein kinase Nek2 (Homo sapiens) (UniProt P51955); assay: Inhibition of wild-type human partial length NEK2 (M1 to K309 residues) expressed in Escherichia coli BL21 assessed as residual activity at 1000 nM after 30 mins by Kinomescan method relative to control
[14] = target: Serine/threonine-protein kinase Nek7 (Homo sapiens) (UniProt Q8TDX7); assay: Inhibition of wild-type human full length NEK7 (M1 to S302 residues) expressed in Escherichia coli BL21 assessed as residual activity at 1000 nM after 30 mins by Kinomescan method relative to control; procedure, shortened: as §2
[15] = target: Serine/threonine-protein kinase OSR1 (Homo sapiens) (UniProt O95747); assay: Inhibition of wild-type human full length OSR1 (M1 to S527 residues) expressed in HEK293 cells assessed as residual activity at 1000 nM after 30 mins by Kinomescan method relative to control; type: cell-based; procedure, shortened: as §2
[16] = target: Serine/threonine-protein kinase PAK 3 (Homo sapiens) (UniProt O75914); assay: Inhibition of wild-type human full length PAK3 (M1 to R544 residues) expressed in Escherichia coli BL21 assessed as residual activity at 1000 nM after 30 mins by Kinomescan method relative to control; procedure, shortened: as §2
[17] = target: Phosphatidylinositol 4,5-bisphosphate 3-kinase catalytic subunit beta isoform (Homo sapiens) (UniProt P42338); assay: Inhibition of wild-type human partial length PIK3CB (P118 to S1070 residues) expressed in HEK293 cells assessed as residual activity at 1000 nM after 30 mins by Kinomescan method relative to control; type: cell-based
[18] = target: Phosphatidylinositol 4,5-bisphosphate 3-kinase catalytic subunit gamma isoform (Homo sapiens) (UniProt P48736); assay: Inhibition of wild-type human partial length PIK3CG (S144 to A1102 residues) expressed in HEK293 cells assessed as residual activity at 1000 nM after 30 mins by Kinomescan method relative to control; type: cell-based
[19] = target: Serine/threonine-protein kinase PLK1 (Homo sapiens) (UniProt P53350); assay: Inhibition of wild-type human partial length PLK1 (A33 to F325 residues) expressed in HEK293 cells assessed as residual activity at 1000 nM after 30 mins by Kinomescan method relative to control; type: cell-based
[20] = target: Serine/threonine-protein kinase PLK4 (Homo sapiens) (UniProt O00444); assay: Inhibition of wild-type human partial length PLK4 (M1 to S273 residues) expressed in HEK293 cells assessed as residual activity at 1000 nM after 30 mins by Kinomescan method relative to control; type: cell-based
[21] = target: Ribosomal protein S6 kinase alpha-2 (Homo sapiens) (UniProt Q15349); assay: Inhibition of wild-type human partial length N-terminal RSK2 kinase domain 1 (M1 to D394 residues) expressed in HEK293 cells assessed as residual activity at 1000 nM after 30 mins by Kinomescan method relative to control; type: cell-based
[22] = target: BDNF/NT-3 growth factors receptor (Homo sapiens) (UniProt Q16620); assay: Inhibition of wild-type human partial length TRKB (Q547 to G838 residues) expressed in HEK293 cells assessed as residual activity at 1000 nM after 30 mins by Kinomescan method relative to control; type: cell-based

Sequence of Vascular endothelial growth factor receptor 1 (Homo sapiens) (P17948 whole entry, the tested form may be a part): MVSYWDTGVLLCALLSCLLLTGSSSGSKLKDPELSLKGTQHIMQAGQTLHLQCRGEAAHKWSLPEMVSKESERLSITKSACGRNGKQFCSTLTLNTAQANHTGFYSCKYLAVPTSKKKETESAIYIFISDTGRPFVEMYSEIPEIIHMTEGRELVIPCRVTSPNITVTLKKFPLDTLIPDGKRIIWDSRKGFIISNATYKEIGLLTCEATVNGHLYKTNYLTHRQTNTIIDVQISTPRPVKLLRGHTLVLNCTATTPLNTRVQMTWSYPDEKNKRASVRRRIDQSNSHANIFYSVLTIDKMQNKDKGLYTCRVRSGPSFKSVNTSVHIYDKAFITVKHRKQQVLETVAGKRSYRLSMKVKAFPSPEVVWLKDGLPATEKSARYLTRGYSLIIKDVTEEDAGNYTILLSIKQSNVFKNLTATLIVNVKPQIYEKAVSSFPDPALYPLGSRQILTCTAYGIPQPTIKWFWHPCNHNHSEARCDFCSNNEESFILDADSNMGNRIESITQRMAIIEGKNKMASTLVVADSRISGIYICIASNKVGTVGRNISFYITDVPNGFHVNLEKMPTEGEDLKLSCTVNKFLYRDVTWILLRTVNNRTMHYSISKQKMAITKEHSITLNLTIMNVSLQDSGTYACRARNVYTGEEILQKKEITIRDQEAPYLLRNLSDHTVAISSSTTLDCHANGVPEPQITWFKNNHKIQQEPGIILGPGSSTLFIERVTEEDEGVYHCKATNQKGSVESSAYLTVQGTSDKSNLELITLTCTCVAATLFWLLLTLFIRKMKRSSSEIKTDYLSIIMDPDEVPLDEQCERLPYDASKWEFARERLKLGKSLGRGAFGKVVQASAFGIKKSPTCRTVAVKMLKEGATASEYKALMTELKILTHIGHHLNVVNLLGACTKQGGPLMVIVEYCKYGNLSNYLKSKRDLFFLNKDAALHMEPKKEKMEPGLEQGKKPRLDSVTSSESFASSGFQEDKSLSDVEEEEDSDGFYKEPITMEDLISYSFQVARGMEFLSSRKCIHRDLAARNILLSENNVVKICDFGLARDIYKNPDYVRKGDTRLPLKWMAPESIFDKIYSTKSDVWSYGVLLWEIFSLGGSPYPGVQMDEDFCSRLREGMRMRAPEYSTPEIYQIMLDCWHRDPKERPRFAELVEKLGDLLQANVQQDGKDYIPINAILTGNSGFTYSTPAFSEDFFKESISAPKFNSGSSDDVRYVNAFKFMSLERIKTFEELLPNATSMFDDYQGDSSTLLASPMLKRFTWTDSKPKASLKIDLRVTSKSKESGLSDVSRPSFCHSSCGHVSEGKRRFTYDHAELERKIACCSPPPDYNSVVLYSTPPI
Sequence of Megakaryocyte-associated tyrosine-protein kinase (Homo sapiens) (P42679 whole entry, the tested form may be a part): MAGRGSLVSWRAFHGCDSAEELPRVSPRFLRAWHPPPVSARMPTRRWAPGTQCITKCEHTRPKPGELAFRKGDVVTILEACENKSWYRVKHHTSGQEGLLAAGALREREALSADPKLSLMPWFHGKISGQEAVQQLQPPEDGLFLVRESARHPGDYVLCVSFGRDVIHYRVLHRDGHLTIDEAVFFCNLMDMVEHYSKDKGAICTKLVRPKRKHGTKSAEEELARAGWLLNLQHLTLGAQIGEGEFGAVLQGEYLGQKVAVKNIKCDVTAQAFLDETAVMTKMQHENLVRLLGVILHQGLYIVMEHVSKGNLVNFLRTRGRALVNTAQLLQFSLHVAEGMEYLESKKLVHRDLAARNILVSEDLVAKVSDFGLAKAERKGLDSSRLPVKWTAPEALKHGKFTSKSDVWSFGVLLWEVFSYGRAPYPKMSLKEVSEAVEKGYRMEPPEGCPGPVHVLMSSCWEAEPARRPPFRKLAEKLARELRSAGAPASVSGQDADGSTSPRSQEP
Sequence of Glycogen synthase kinase-3 beta (Homo sapiens) (P49841 whole entry, looked up, the tested form may be a part): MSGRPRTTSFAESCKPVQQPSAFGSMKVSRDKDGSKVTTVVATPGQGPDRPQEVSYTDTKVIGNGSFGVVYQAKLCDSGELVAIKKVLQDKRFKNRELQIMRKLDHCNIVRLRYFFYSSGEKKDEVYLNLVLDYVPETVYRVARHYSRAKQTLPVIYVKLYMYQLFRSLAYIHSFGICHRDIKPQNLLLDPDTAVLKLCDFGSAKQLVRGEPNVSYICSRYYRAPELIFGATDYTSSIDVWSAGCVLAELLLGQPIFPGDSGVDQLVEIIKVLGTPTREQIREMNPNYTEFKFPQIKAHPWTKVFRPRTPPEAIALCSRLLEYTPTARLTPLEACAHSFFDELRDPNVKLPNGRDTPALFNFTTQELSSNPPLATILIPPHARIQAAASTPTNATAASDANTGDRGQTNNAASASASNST
Sequence of G protein-coupled receptor kinase 4 (Homo sapiens) (P32298 whole entry, looked up, the tested form may be a part): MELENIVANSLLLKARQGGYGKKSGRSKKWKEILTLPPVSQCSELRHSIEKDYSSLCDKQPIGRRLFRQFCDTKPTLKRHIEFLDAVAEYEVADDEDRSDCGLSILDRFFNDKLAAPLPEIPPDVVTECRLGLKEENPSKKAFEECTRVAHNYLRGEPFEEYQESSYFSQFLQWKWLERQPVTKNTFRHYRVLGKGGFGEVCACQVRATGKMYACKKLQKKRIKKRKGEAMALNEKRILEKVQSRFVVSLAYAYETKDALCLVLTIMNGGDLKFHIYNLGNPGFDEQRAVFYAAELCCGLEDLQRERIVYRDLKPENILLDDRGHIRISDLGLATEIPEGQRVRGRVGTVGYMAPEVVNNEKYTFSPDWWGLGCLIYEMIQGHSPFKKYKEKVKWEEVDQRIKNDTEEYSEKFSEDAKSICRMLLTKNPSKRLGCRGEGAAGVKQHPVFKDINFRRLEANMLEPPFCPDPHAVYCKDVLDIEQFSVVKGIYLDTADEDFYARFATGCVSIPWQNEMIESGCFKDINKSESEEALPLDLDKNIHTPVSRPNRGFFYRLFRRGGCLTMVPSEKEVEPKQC
Sequence of Serine/threonine-protein kinase Nek2 (Homo sapiens) (P51955 whole entry, the tested form may be a part): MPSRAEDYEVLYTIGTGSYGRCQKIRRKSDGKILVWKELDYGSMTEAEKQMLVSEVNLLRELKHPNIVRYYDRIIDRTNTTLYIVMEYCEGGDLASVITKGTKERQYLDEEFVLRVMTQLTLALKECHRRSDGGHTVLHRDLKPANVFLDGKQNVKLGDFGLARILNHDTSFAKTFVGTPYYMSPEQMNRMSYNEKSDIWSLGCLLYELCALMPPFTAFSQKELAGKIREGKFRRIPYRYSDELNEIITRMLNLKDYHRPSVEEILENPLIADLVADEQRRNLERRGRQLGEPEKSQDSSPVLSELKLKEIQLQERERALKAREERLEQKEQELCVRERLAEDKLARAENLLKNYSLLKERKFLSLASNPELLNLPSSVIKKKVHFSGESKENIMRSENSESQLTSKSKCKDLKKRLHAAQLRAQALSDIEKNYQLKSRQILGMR
Sequence of Ribosomal protein S6 kinase alpha-2 (Homo sapiens) (Q15349 whole entry, the tested form may be a part): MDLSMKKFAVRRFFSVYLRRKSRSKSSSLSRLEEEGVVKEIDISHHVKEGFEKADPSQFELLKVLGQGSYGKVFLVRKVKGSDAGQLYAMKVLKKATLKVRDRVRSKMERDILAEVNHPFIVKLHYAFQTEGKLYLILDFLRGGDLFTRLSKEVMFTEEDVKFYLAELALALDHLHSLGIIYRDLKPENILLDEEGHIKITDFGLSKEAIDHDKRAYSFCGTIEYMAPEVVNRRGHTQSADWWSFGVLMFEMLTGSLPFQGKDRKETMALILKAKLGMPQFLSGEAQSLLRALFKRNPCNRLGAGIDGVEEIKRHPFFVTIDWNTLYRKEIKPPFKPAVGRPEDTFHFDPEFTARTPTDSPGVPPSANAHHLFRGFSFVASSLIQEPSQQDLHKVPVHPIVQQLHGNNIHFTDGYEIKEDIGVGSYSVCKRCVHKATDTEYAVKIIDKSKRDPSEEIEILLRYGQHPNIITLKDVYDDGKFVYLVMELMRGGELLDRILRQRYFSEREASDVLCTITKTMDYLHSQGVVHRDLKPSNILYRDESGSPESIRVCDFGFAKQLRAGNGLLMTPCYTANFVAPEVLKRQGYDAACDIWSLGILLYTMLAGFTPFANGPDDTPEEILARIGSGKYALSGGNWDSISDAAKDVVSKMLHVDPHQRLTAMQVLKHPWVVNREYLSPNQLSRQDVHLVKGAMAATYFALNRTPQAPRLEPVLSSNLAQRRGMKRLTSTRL
Sequence of Aurora kinase C (Homo sapiens) (Q9UQB9 whole entry, the tested form may be a part): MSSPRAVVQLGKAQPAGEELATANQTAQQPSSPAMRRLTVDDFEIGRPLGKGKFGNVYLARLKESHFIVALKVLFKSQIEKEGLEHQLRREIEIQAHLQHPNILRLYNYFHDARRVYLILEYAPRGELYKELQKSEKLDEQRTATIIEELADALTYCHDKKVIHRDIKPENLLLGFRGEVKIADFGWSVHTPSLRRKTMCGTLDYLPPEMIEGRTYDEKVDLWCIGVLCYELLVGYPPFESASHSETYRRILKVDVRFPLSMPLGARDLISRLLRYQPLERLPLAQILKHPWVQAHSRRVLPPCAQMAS
Sequence of RAC-beta serine/threonine-protein kinase (Homo sapiens) (P31751 whole entry, the tested form may be a part): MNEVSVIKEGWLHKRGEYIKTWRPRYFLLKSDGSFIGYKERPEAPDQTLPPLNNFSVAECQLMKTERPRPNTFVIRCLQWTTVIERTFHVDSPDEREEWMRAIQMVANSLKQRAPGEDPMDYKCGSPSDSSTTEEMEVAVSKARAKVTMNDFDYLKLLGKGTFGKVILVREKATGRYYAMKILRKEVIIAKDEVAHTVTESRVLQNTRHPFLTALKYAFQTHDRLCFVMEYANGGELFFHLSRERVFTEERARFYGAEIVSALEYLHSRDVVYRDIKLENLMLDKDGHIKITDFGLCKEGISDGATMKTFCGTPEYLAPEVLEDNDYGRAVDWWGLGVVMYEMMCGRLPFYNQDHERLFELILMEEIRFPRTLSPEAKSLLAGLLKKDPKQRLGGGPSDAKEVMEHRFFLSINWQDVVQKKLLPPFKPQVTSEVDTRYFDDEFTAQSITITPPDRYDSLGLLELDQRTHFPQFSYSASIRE

For `COc1cc(OC)c(Cl)c(N2Cc3cnc(Nc4ccc(F)cc4)nc3N(C3CCN(C(=O)/C=C/CN(C)C)CC3)C2=O)c1Cl`, the Activity [1] was 97%, the Activity [2] was 92% and the Activity [3] was 100%. The Activity [4] was 97%, the Activity [5] was 100% and the Activity [6] was 100%. For the same compound, the Activity [7] was 100%, the Activity [8] was 5.6% and the Activity [9] was 78%. It also gave an Activity [10] of 100%, an Activity [11] of 100% and an Activity [12] of 1.5%. It also gave an Activity [13] of 53%, an Activity [14] of 100% and an Activity [15] of 100%. It also gave an Activity [16] of 99%, an Activity [17] of 100% and an Activity [18] of 100%. The Activity [19] was 100%, the Activity [20] was 100% and the Activity [21] was 89%. For the same compound, the Activity [22] was 54%.
